Screening data deposited in PubChem by Johns Hopkins Ion Channel Center.
RGS4 block = human RGS4 inhibition. HEK293 M3R/RGS4 inducible, Fluo-4 calcium flux; hits give high values; triggered by carbachol at its EC20. P49798. hit rate 0.45% among 310,000. AID 463165. B-score at 10 µM;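 active = B-score, a plate-corrected calcium signal, over three deviations above library mean, with baseline fluorescence within five deviations of library mean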;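 note: RGS4 expression induced by doxycycline in cells with stable M3 receptor; B-score is computed from the integrated fluorescence ratio over baseline after carbachol; higher B-score means a larger calcium signal and so more RGS4 inhibition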
Target sequence (P49798 whole entry, looked up): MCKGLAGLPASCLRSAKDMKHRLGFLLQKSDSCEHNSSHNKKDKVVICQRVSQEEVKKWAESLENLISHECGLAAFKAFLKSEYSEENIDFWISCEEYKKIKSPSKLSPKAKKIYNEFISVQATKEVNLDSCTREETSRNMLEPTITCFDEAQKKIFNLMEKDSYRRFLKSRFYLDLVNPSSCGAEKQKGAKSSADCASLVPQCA
MrgX1 PAM = human MrgX1 positive allosteric modulation, primary screen. Q96LB2. MrgX1-HEK293, Fluo-4 calcium flux, FDSS; hits give high values. B-score at 10 µM. hit rate 0.63% among 310,000. AID 588675;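 active = plate-corrected calcium response at least 3 library SD above typical, normal starting fluorescence, not activating the receptor alone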;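 note: compound read alongside a low EC10 to EC30 dose of BAM8-22 agonist; peak minus trough fluorescence over baseline measured at the second addition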
Target sequence (Q96LB2 whole entry, looked up): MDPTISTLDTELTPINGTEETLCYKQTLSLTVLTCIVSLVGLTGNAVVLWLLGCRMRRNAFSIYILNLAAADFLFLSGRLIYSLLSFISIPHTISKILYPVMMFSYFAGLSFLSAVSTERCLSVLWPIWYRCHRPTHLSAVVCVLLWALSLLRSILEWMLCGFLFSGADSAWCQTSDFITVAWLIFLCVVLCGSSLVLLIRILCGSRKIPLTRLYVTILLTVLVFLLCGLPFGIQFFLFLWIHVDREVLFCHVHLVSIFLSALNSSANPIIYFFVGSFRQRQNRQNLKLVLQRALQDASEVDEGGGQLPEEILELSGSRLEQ
MrgX1 ag = human MrgX1 receptor agonism, primary screen. Q96LB2. MrgX1-HEK293 cells, Fluo-4 calcium fluorescence, agonist mode; hits give high values. B-score at 10 µM. hit rate 0.44% among 310,000. AID 588627;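 active = calcium response B-score plate-corrected fluorescence ratio at least 3 library SD, with starting fluorescence B-score inside 5 SD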
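Test system: HEK293 cells stably expressing human MrgX1 receptor; amount: 15,000 cells per well; doses: compound delivered in addition one of three; times: overnight plating before 1 h dye loading; detection: Fluo-4 NW calcium-flux fluorescence, kinetic read; read-out basis: B-scored fluorescence response ratio; controls: positive and negative controls per plate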
MrgX1 antag = human MrgX1 receptor antagonism, primary screen. MRGX1-HEK293 calcium flux, Fluo-4, BAM8-22 antagonism; hits give low values. Q96LB2. hit rate 1.3% among 310,000. B-score at 10 µM;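 active = calcium-response B-score plate-corrected more than 3 library SD below zero, starting fluorescence within 5 deviations, no agonist response on first addition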;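 note: peak minus trough fluorescence over baseline after final BAM8-22 challenge near maximal dose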
RGS4 pot = RGS4 potentiation or activation; HEK293 M3R/inducible RGS4, carbachol calcium flux Fluo4; hits give low values; hit rate 0.92% among 310,000; B-score at 10 µM;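 active = B-score of the integrated calcium signal more than 4 SD below the library mean, with starting fluorescence not abnormally high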;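 note: negative B-score means reduced calcium response which marks RGS4 activation or potentiation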
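Reagent: ECmax carbachol challenge; Test system: M3R-expressing HEK293 line, RGS4 induced by doxycycline; Schedule: overnight RGS4 induction, 30 min dye load 37 °C, 20 min compound RT; Detection: calcium dye Fluo4 fluorescence; Read-out: Agonist-evoked peak-minus-minimum fluorescence over baseline, integrated ratio, B score.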
RGS4 block valid = RGS4 inhibitor validation. shares compounds with RGS4 block. HEK293 M3R/RGS4, carbachol calcium Fluo-4 fluorescence; carbachol added at its EC20; 0 = buffer wells, 100 = carbachol control. calcium response, % at 10 µM. hit rate 65% among 1,700;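 active = duplicate-averaged calcium response above the buffer-only control mean plus 5 SD of those controls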;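 note: integrated fluorescence ratio F max minus min over baseline F0; higher response in RGS4-induced cells means RGS4 inhibition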
RGS4 uninduced = counter-screen for RGS4 inhibitors: effect in non-induced cells; hit rate 20% among 1,900; activity (percent), % at 10 µM; shares compounds with RGS4 block; HEK293 M3R non-induced, carbachol calcium Fluo-4; submaximal (EC20) carbachol stimulus; buffer wells 0%, carbachol control wells 100%; call rule not given here;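 note: RGS4 induction absent so cells express M3R without RGS4; higher means more calcium signal and flags a non-specific hit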
RGS4 inh ctr2 = signal in non-induced cells without carbachol, RGS4 inhibitor counter-screen. hit rate 22% among 1,900. AID 493001. calcium response (agonist-mode artifact), % at 10 µM. HEK293 M3R/RGS4 non-induced, Fluo-4 calcium, no carbachol; normalised: buffer wells 0%, carbachol wells 100%. shares compounds with RGS4 block;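 active = duplicate-averaged calcium rise in uninduced cells above buffer wells' mean plus 5 SD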
Hits are given with their value; - = inactive; . = not tested or not shown. This is a sample that favours compounds with a hit; in the whole collection about 3.5% have one here.

SMILES	RGS4 block	MrgX1 PAM	MrgX1 ag	MrgX1 antag	RGS4 pot	RGS4 block valid	RGS4 uninduced	RGS4 inh ctr2
CCOC(=O)C1=C(C)N(CCCC(=O)O)C(=O)NC1c1ccc(C(F)(F)F)cc1 (stereo not drawn)	-	.	.	.	-	.	.	.
COc1ccc(Cc2nc3ccc(C(=O)N4CCN(C)C(C)C4)cc3o2)cc1OC (stereo not drawn)	-	-	-	-	-	.	.	.
C=CCn1c(SC(C)CC)nc(O)cc1=O (stereo not drawn)	4.8	-	-	-	-	-	-	-
CC(=O)CCc1oc2ccc(NC(C)=O)cc2c1-c1ccc(C)o1	5.3	-	-	-	-	-	-	-
O=C(CNC(=O)C1CCCCC1)OCC(=O)c1ccc(Br)cc1	-	.	.	.	-	.	.	.
CCN1CCN(C(=O)C2CCN(S(=O)(=O)c3ccc(SC)cc3)CC2)CC1	-	-	-	-	-	.	.	.
Cc1ccc(-c2nn(-c3ccccc3)cc2/C=N/n2c(-c3ccncc3)n[nH]c2=S)cc1	-	-	-	-	-	-	-	-
O=C(C1=C(O)/C(=C/c2ccc(O)cc2)CCC1)C(F)(F)F	5.22	-	-	-	-	-	-	-
Cc1ccc(-c2nc(Nc3cccc(C)c3)sc2CC(=O)O)cc1	-	-	-	-	-	.	.	.
O=C(O)c1ccc2c(c1)C(=O)N(c1cccc(C(=O)/C=C/c3ccccc3)c1)C2=O	14.6	-	-	-	-	68.0%	-	-
COc1ccc2c(c1)Cc1sc(NC(=O)c3ccco3)nc1-2	-	-	-	-	-	.	-	-
CCOc1ccc(CCNC(=O)c2ccc(CS(=O)Cc3ccc(Cl)cc3)o2)cc1OCC (stereo not drawn)	-	-	-	-	-	.	.	.
Nc1nc(Nc2ccccc2)nc2c1ncn2[C@@H]1O[C@H](CO)[C@@H](O)[C@H]1O	6.18	6.45	-	-	-	23.5%	-	357.0%
CCC1CCC(C(=O)NC(C(=O)NCCN2CCOCC2)C(C)C)CC1 (stereo not drawn)	-	-	-	-	-	.	.	.
O=C1ON=C(c2cccc([N+](=O)[O-])c2)/C1=C/c1ccc(O)cc1	16	-	-	-	-	44%	-	29%
Cc1nc(-c2ccc(Cl)cc2)sc1C1(C)CC(c2cccc(F)c2)=NO1 (stereo not drawn)	-	-	-	-	-	.	.	.
C=CCOc1ccc(C(=O)/C=C2/C(=O)Nc3ccccc32)cc1	4.7	-	-	-	-	14%	37%	-
COc1ccc(/C=N/Nc2nc(C(=O)O)cs2)cc1	-	-	-	-	-	.	.	.
Nc1ncnc2c1ncn2C1OC(CO)C(O)C1N (stereo not drawn)	-	-	-	-	-	.	-	-
CCOc1cccc(-c2c(C(=O)N/N=C/c3ccoc3)nnn2-c2nonc2N)c1	-	-	-	-	-	-	-	-
COc1cccc(NC(=O)c2ccccc2N2C(=O)C3C4C=CC(C4)C3C2=O)c1 (stereo not drawn)	-	-	-	-	-	.	.	.
[S-]c1nnc(-c2ccc(Br)cc2)n1-c1ccccc1.[Zn+2]	-	-	-	-	-	.	.	.
Cc1cc(NS(=O)(=O)c2ccc(Nc3nc(-c4ccc(O)cc4)cs3)cc2)no1	-	-	-	-	-	.	-	-
CC1(C)CC(=O)c2sc(NS(C)(=O)=O)nc2C1	-	-	-	-	-	.	.	.
CC1(C)CC(=O)C(C(C2=C(O)CC(C)(C)CC2=O)c2ccco2)C(=O)C1 (stereo not drawn)	7	-	-	-	-	22%	-	-
SMILES	RGS4 block	MrgX1 PAM	MrgX1 ag	MrgX1 antag	RGS4 pot	RGS4 block valid	RGS4 uninduced	RGS4 inh ctr2
COC(=O)CC1=C(C(=O)OC)C(c2ccncc2)C(C#N)=C(N)O1 (stereo not drawn)	-	-	-	-	-	.	.	.
CNc1nc2c(N)ncnc2n1[C@H]1O[C@@H](CO)[C@H](O)[C@@H]1O	6.84	-	-	-	-	13.0%	35.5%	-
N=C1c2ccccc2CN1NC(=O)CC12CC3CC(CC(C3)C1)C2	-	-	-	-	-	.	.	.
CSc1ccccc1NC(=S)NCc1ccc(Cl)cc1	-	-	-	-	-	.	.	.
Clc1ccc(C2=Nn3c(nnc3-c3n[nH]c4c3CCC4)SC2)cc1Cl	10	-	-	-	-	24%	-	-
O=C(CSc1nc(=O)n2ccccc2n1)OCc1ccccc1	-	-	-	-	-	.	.	.
COc1ccc(C)c2sc(=NC(=O)c3cccc(N4C(=O)CCC4=O)c3)n(C)c12	-	-	-	-	-	.	.	.
COc1ccc(C(C)NC(=S)NCc2ccc(F)cc2)cc1 (stereo not drawn)	-	-	-	-	-	.	.	.
CCC(=O)Nc1ccc(C=C(C(C)=O)C(C)=O)cc1	5	-	-	-	-	56.5%	29.0%	16.0%
O=c1[nH]c(NCCCO)nc2c1C1(CCCC1)Cc1ccccc1-2	7.3	-	-	-	-	31%	-	30%
COc1cccc(/C=N/NC(=O)CSc2ccccc2C)c1OC	-	-	-	-	-	-	-	-
O=C(Nc1ccc(S(=O)(=O)Nc2cnc3ccccc3n2)cc1)c1ccc(Cl)c([N+](=O)[O-])c1	8.94	17.2	-	-	-	14.0%	55.5%	-
O=C1Nc2ccc(Cl)cc2C(C#CC2CC2)(C(F)(F)F)O1 (stereo not drawn)	-	-	-	-	-	.	.	.
CCCOC(=O)Cn1cnc2scc(-c3ccc(C)cc3)c2c1=O	-	-	-	-	-	.	.	.
Oc1c(Br)cc(Cl)cc1C=Nc1ccc(N2CCOCC2)cc1	-	-	-	-	-	.	-	26.0%
Cc1nn(CC(=O)NCc2cccs2)c(=O)c2nn(-c3ccccc3)c(C)c12	-	-	-	-	-	-	-	-
CC(=O)c1c(C)n(-c2ccccc2Br)c2ccc(O)cc12	-	-	-	-	-	.	.	.
O=C1NC(c2ccc(-c3ccccc3[N+](=O)[O-])o2)C(C(=O)c2ccc(F)cc2)C(O)(C(F)(F)F)N1 (stereo not drawn)	-	-	-	-	-	.	31.5%	7.5%
O=c1c2ccccc2nc(N/N=C/c2c(O)ccc3ccccc23)n1O	8.4	-	-	-	-	40%	44%	-
COc1ccc(-c2cc(OC)c3c(C)oc(C)c3c(=O)c2)cc1OC	-	-	-	-	-	.	.	.
Cn1c(SCC(=O)c2c(N)n(C)c(=O)n(C)c2=O)nnc1-c1ccccc1	-	-	-	-	-	.	.	.
CCCCN(Cc1ccco1)C(=O)C1CCCN(c2ncnc3c2nc2n3CCCCC2)C1 (stereo not drawn)	-	-	-	-	-	.	.	.
COC(=O)c1cc(=O)n(-c2ccccc2)c(=Nc2ccccc2)s1	8.1	-	-	-	-	19%	-	-
CC(C)(Oc1ccc(Cl)cc1)C(=O)N/N=C/c1cn[nH]c1-c1ccccc1	5	-	-	-	-	26.0%	-	-
CCOC(=O)C1=NN(C(=O)c2ccccc2)C(O)(c2ccc(C)cc2)C1 (stereo not drawn)	-	-	-	-	-	.	.	.
